# Laboratory results from PMC3164867 (Journal of medicinal chemistry, 2009).
# Key:
# activated α4β1 integrin = activated α4β1 integrin (Homo sapiens, UniProt P05556+P13612); assay type: cell-based; conditions: for potency (in words): SAR summary, Molt-4 cell adhesion
# [1] = test system: Molt-4 (T-cell lymphoma) or Raji tumors (B-cell lymphoma); assay type: in vivo, nude mice
# Outline: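 Athymic Nu/Nu mice, 4–6 weeks old, bore sc Molt-4 or Raji (1 × 10^7 cells, right upper back) and A549 (1 × 10^6 cells, left upper back), studied at 10–15 mm. Under pentobarbital ip anesthesia, Cy5.5-conjugated test compound given iv by tail vein; serial NIRF imaging 5 min–120 h (10 nmol), 30 s exposures. Ex vivo organs and tumors at 24 h (0.25 or 1 nmol); ROI mean intensity minus heart background.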
# Solubility = assay type: physicochemical; conditions: preliminary evidence
# [2] = iv tail vein, nude mice with Molt-4 or Raji and A549 xenografts, NIRF imaging
# activated α4β1 integrin, sequence (P13612 34-1032): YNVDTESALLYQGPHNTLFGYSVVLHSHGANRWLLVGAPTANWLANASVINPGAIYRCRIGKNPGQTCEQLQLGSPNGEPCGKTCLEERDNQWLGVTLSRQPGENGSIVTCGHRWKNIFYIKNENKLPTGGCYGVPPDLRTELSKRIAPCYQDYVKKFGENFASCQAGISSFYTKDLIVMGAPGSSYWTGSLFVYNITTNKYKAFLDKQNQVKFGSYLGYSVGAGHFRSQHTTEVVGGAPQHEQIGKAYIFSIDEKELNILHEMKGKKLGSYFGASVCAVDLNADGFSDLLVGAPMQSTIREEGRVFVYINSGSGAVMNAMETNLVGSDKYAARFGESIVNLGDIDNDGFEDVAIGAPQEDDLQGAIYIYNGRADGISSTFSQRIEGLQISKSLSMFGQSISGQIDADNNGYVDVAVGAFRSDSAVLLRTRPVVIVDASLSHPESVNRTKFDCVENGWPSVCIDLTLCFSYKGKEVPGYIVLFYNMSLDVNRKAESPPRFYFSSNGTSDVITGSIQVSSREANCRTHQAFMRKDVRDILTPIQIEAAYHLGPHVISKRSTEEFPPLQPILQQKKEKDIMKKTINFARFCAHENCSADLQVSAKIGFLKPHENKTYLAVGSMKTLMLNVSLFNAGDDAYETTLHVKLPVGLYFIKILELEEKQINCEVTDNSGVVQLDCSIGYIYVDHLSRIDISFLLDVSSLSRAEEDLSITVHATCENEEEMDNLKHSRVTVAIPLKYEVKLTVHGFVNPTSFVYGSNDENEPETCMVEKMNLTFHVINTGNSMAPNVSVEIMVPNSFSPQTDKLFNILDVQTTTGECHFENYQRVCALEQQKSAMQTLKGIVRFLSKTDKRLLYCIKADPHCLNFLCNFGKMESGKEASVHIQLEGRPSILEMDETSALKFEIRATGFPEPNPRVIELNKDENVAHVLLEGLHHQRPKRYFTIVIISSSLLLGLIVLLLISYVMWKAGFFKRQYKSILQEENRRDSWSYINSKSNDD
# activated α4β1 integrin, sequence (P05556 21-798): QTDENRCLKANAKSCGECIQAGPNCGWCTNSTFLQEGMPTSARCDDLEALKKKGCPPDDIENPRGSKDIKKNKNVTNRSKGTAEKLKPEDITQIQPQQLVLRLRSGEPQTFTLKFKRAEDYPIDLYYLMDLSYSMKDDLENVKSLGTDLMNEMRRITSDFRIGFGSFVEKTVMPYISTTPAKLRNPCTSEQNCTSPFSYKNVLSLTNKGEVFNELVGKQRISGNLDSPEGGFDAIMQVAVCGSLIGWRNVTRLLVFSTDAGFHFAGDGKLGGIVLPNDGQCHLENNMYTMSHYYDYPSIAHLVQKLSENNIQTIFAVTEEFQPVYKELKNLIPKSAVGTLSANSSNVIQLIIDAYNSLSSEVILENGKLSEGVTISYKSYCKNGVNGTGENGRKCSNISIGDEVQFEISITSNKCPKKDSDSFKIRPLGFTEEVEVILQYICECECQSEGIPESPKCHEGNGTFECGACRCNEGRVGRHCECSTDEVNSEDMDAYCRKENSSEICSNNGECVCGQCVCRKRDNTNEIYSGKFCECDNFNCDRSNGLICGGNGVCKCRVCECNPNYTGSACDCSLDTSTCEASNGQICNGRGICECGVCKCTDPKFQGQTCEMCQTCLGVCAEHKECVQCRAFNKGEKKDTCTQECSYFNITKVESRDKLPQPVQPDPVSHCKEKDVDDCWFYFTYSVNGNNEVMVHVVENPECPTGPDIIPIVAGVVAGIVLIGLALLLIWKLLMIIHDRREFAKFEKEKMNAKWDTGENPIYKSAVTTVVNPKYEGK
molecule,measurement,setting,value
Cc1cccc2oc(Nc3ccc(CC(=O)N[C@H](CCCCNC(=O)/C=C/c4cccnc4)C(=O)N[C@H](CCCC(=O)O)C(=O)NC4(C(N)=O)CCCCC4)cc3)nc12 [Compound 7],potency (in words),activated α4β1 integrin,low nM potency
Cc1cccc2oc(Nc3ccc(C(=O)N[C@H](CCCCNC(=O)/C=C/c4cccnc4)C(=O)N[C@H](CCCC(=O)O)C(=O)NC4(C(N)=O)CCCCC4)cc3)nc12 [Compound 9],potency (in words),activated α4β1 integrin,complete loss of potency
"NC(=O)C1(NC(=O)[C@@H](CCCC(=O)O)NC(=O)[C@@H](CCCCNC(=O)/C=C/c2cccnc2)NC(=O)Cc2ccc(Nc3nc4ccccc4s3)cc2)CCCCC1 [Compound 6, (R)-5-(R)-[2-{2-[4-(Benzothiazol-2-ylamino)-phenyl]acetylamino}-6-(E)-(3-pyridin-3-yl-acryloylamino)hexanoylamino]-5-(1-carbamoylcyclo-hexylcarbamoyl)pentanoic Acid]",potency (in words),activated α4β1 integrin,equipotent to 1
"NC(=O)C1(NC(=O)[C@H](CCCC(=O)O)NC(=O)[C@H](CCCCNC(=O)/C=C/c2cccnc2)NC(=O)Cc2ccc(Nc3nc4ccccc4[nH]3)cc2)CCCCC1 [Compound 2, reference compound]",potency relative to bisaryl urea 1 (fold less potent),activated α4β1 integrin; compared with 1,10 fold
NC(=O)C1(NC(=O)[C@@H](CCCC(=O)O)NC(=O)[C@@H](CCCCNC(=O)/C=C/c2cccnc2)NC(=O)c2ccc(Nc3nc4ccccc4o3)cc2)CCCCC1 [Compound 10],potency (in words),activated α4β1 integrin,complete loss of potency
Cc1ccc2[nH]c(Nc3ccc(C(=O)N[C@H](CCCCNC(=O)/C=C/c4cccnc4)C(=O)N[C@H](CCCC(=O)O)C(=O)NC4(C(N)=O)CCCCC4)cc3)nc2c1 [Compound 5],IC50,activated α4β1 integrin,490 nM
same,potency (in words),activated α4β1 integrin,mid nM potency
NC(=O)C1(NC(=O)[C@@H](CCCC(=O)O)NC(=O)[C@@H](CCCCNC(=O)/C=C/c2cccnc2)NC(=O)c2cccc(Nc3nc4cc(Br)ccc4[nH]3)c2)CCCCC1 [Compound 3],IC50,activated α4β1 integrin,30 nM
NC(=O)C1(NC(=O)[C@@H](CCCC(=O)O)NC(=O)[C@@H](CCCCNC(=O)/C=C/c2cccnc2)NC(=O)c2ccc(Nc3nc4ccccc4s3)cc2)CCCCC1 [Compound 11],potency (in words),activated α4β1 integrin,mid nM potency
"2-(1E,3E,5E)-5-3-(R)-1-(1-(R)-2-(R)-2-[2-(4-(benzo[d]thiazol-2-ylamino)phenyl)\acetamido]-6-(E)-3-(pyridin-3-yl)acrylamido)hexanamido)-5-carboxypentanamido)cyclohexyl)-27-carbamoyl-1,9,13,21,25,33-hexaoxo-5,17-dioxa-2,8,14,20,26,32-hexa-azaheptatriacontan-37-yl)-1,1-dimethyl-6,8-disulfonato-1H-benzo[e]indol-2(3H)-ylid-ene)penta-1,3-dienyl)-3-ethyl-1,1-di-methyl-1H-benzo[e]indolium-6,8-disulfonate [Compound 6-Cy5.5]",organ signal (in words),[1]; ex vivo NIRF of organs,"low liver, muscle, lung, and spleen signal"
same,kidney:tumor ratio (in words),"[1]; ex vivo NIRF, preliminary, compared with 1-Cy5.5",improvement in the kidney:tumor ratio
same,tumor uptake first observed post injection,[1]; [2],5 min
same,tumor uptake persisted post injection,[1]; [2],up to 120 h
same,solubility (in words),Solubility,improved solubility
